{
  "source": "ChEMBL document CHEMBL3779767",
  "about": "“Identification of potent and selective MTH1 inhibitors” (Bioorg Med Chem Lett, 2016)",
  "key": {"[1]": {"target": "Receptor tyrosine-protein kinase erbB-2 (Homo sapiens) (UniProt P04626)", "test": "Inhibition of partial length human ERBB2 expressed in mammalian system at 1 uM", "how_it_was_run": "(§1)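 Single-concentration screen at 1 µM test concentration, run as part of a commercial binding/activity profiling panel covering 97 kinases.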"}, "[2]": {"target": "3-phosphoinositide-dependent protein kinase 1 (Homo sapiens) (UniProt O15530)", "test": "Inhibition of partial length human PDPK1 expressed in bacterial system at 1 uM", "how_it_was_run": "(§2)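 Single-concentration screen across a panel of 97 kinases, with the test compound at 1 uM.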"}, "MDA-MB-231": {"system": "MDA-MB-231", "test": "Antiproliferative activity against human MDA-MB-231 cells assessed as change in phenotypic response up to 50 uM", "type": "functional, cell-based"}, "[3]": {"target": "Serine/threonine-protein kinase Chk1 (Homo sapiens) (UniProt O14757)", "sequence (O14757 whole entry)": "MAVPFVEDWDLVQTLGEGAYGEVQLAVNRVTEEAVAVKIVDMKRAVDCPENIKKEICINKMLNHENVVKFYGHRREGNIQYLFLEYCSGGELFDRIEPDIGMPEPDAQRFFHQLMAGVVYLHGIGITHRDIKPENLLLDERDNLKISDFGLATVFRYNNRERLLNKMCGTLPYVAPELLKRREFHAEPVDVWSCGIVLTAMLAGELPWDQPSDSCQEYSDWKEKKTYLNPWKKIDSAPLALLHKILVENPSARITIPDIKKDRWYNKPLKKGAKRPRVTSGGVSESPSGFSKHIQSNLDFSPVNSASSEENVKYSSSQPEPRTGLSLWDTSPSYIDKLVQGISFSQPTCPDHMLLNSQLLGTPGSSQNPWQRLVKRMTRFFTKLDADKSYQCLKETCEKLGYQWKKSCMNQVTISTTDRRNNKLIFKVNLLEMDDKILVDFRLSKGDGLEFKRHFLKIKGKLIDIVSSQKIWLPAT", "test": "Inhibition of partial length human CHEK1 expressed in bacterial system at 1 uM", "how_it_was_run": "(§3)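 Single-point screen within a 97-kinase profiling panel, with the test compound at 1 µM.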"}, "[4]": {"test": "Cytotoxicity against human 293T cells assessed as change in phenotypic response measured after prolonged treatment", "type": "cell-based", "conditions": "hek-293t"}, "[5]": {"target": "Mitogen-activated protein kinase kinase kinase 4 (Homo sapiens) (UniProt Q9Y6R4)", "test": "Inhibition of partial length human MAP3K4 expressed in bacterial system at 1 uM", "how_it_was_run": "as §3"}, "[6]": {"target": "NUAK family SNF1-like kinase 2 (Homo sapiens) (UniProt Q9H093)", "test": "Inhibition of partial length human SNARK expressed in mammalian system at 1 uM", "how_it_was_run": "as §2"}, "[7]": {"target": "Inhibitor of nuclear factor kappa-B kinase subunit alpha (Homo sapiens) (UniProt O15111)", "sequence (O15111 whole entry)": "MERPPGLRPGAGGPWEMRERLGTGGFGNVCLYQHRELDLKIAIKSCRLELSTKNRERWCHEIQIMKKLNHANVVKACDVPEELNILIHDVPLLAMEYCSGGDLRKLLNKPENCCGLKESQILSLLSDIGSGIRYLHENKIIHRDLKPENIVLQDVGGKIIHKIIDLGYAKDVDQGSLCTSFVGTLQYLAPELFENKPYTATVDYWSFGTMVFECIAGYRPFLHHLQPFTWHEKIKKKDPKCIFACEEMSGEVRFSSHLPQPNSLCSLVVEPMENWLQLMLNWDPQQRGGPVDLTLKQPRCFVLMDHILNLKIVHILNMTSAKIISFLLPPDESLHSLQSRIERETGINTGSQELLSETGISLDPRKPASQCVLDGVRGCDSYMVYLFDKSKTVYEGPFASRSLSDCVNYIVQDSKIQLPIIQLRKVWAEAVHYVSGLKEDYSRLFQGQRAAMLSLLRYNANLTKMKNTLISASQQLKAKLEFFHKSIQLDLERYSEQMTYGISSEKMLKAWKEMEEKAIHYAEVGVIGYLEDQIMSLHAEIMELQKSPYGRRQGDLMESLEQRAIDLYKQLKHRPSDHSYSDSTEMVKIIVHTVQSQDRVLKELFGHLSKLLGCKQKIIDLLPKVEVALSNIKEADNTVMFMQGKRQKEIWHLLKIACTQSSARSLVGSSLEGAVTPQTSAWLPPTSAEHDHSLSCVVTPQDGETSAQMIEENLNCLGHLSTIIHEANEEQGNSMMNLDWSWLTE", "test": "Inhibition of partial length human IKKalpha expressed in mammalian system at 1 uM", "how_it_was_run": "as §3"}, "[8]": {"target": "Casein kinase I isoform gamma-2 (Homo sapiens) (UniProt P78368)", "sequence (P78368 whole entry, looked up, canonical isoform)": "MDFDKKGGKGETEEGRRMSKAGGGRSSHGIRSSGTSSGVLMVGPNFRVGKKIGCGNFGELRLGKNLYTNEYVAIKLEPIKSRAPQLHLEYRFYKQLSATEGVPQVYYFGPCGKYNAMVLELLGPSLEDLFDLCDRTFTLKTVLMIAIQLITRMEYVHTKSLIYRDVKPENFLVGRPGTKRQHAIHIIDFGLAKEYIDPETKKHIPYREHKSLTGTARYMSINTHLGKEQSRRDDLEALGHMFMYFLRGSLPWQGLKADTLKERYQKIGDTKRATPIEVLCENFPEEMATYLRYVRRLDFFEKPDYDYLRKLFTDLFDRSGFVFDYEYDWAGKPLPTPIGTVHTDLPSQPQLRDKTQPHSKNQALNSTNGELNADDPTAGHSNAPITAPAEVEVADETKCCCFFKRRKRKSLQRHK", "test": "Inhibition of partial length human CSNK1G2 expressed in bacterial system at 1 uM", "how_it_was_run": "as §3"}, "[9]": {"target": "Serine/threonine-protein kinase B-raf (Homo sapiens) (UniProt P15056)", "test": "Inhibition of partial length human BRAF expressed in mammalian system at 1 uM", "how_it_was_run": "as §3"}, "[10]": {"test": "Permeability across MDCK cells", "type": "ADME, cell-based, Canis lupus familiaris", "conditions": "dog, read-out: permeability", "how_it_was_run": "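Measured across a confluent MDCK cell monolayer; apparent permeability is reported together with the efflux ratio.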"}, "[11]": {"target": "Serine/threonine-protein kinase PLK3 (Homo sapiens) (UniProt Q9H4B4)", "sequence (Q9H4B4 whole entry, looked up)": "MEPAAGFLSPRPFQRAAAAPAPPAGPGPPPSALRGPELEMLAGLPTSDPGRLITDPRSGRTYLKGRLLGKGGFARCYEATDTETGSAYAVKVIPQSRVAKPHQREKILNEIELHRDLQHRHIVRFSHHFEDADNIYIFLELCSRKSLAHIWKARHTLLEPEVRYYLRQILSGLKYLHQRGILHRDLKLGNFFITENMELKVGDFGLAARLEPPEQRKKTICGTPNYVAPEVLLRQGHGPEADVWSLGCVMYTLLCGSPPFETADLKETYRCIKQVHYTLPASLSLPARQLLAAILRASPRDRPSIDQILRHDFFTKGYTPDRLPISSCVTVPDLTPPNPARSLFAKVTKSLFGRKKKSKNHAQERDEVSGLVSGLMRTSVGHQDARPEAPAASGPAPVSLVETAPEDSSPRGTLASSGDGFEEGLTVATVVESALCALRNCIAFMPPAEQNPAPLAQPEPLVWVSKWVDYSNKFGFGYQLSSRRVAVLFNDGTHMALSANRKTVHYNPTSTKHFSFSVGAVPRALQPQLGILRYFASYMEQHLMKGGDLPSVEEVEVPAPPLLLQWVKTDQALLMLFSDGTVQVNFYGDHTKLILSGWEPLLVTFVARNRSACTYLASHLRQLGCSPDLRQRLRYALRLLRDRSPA", "test": "Inhibition of partial length human PLK3 expressed in mammalian system at 1 uM", "how_it_was_run": "as §2"}, "SW480": {"system": "SW480", "test": "Antiproliferative activity against human SW480 cells assessed as change in phenotypic response up to 50 uM", "type": "functional, cell-based"}, "[12]": {"target": "Tyrosine-protein kinase receptor UFO (Homo sapiens) (UniProt P30530)", "sequence (P30530 whole entry)": "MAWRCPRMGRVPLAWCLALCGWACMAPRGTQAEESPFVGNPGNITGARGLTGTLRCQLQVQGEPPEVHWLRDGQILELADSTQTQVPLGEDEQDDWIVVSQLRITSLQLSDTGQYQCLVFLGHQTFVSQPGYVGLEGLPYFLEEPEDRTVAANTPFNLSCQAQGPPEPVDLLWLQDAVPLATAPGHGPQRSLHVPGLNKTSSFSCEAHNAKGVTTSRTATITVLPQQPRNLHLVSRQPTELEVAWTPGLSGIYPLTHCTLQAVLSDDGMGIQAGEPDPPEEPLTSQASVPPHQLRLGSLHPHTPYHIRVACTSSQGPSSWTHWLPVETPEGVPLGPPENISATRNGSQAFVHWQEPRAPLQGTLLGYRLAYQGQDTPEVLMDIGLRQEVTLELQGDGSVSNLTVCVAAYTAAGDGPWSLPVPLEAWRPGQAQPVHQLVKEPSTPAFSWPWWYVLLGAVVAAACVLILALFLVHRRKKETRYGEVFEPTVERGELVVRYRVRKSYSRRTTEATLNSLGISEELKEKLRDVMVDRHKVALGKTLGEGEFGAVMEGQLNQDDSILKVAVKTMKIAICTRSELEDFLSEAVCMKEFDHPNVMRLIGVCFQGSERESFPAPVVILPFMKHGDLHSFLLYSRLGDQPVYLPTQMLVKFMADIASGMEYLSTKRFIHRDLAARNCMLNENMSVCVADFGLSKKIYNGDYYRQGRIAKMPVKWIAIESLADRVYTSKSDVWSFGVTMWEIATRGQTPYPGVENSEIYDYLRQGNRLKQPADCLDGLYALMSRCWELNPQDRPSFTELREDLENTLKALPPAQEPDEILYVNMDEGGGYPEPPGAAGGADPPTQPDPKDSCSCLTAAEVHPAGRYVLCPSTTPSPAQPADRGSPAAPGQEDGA", "test": "Inhibition of partial length human AXL expressed in bacterial system at 1 uM", "how_it_was_run": "as §3"}, "[13]": {"target": "Cyclin-dependent kinase 9 (Homo sapiens) (UniProt P50750)", "test": "Inhibition of partial length human CDK9 expressed in bacterial system at 1 uM", "how_it_was_run": "as §3"}, "[14]": {"target": "Tyrosine-protein kinase BTK (Homo sapiens) (UniProt Q06187)", "test": "Inhibition of partial length human BTK expressed in mammalian system at 1 uM", "how_it_was_run": "as §3"}, "[15]": {"target": "Dual specificity mitogen-activated protein kinase kinase 2 (Homo sapiens) (UniProt P36507)", "test": "Inhibition of partial length human MEK2 expressed in mammalian system at 1 uM", "how_it_was_run": "as §2"}, "[16]": {"target": "Inhibitor of nuclear factor kappa-B kinase subunit beta (Homo sapiens) (UniProt O14920)", "test": "Inhibition of partial length human IKKbeta expressed in mammalian system at 1 uM", "how_it_was_run": "as §3"}, "[17]": {"target": "Glycogen synthase kinase-3 beta (Homo sapiens) (UniProt P49841)", "test": "Inhibition of partial length human GSK3beta expressed in mammalian system at 1 uM", "how_it_was_run": "as §3"}, "[18]": {"target": "Serine/threonine-protein kinase PAK 1 (Homo sapiens) (UniProt Q13153)", "test": "Inhibition of partial length human PAK1 expressed in bacterial system at 1 uM", "how_it_was_run": "as §2"}, "BJ": {"system": "BJ", "test": "Cytotoxicity against human BJ cells assessed as change in phenotypic response up to 50 uM", "type": "cell-based"}, "[19]": {"target": "High affinity nerve growth factor receptor (Homo sapiens) (UniProt P04629)", "test": "Inhibition of partial length human TRKA expressed in mammalian system at 1 uM", "how_it_was_run": "as §2"}, "[20]": {"test": "Plasma protein binding in human", "type": "ADME, cell-free", "conditions": "read-out: PPB (converted)"}, "[21]": {"target": "Fibroblast growth factor receptor 3 (Homo sapiens) (UniProt P22607)", "test": "Inhibition of partial length human FGFR3 expressed in bacterial system at 1 uM", "how_it_was_run": "as §3"}, "[22]": {"system": "Serine/threonine-protein kinase B-raf (Homo sapiens), P15056 [V600E]", "test": "Inhibition of partial length human BRAF V600E mutant expressed in mammalian system at 1 uM", "how_it_was_run": "as §3"}, "[23]": {"target": "Mast/stem cell growth factor receptor Kit (Homo sapiens) (UniProt P10721)", "test": "Inhibition of partial length human KIT expressed in bacterial system at 1 uM", "how_it_was_run": "as §1"}, "[24]": {"system": "Mast/stem cell growth factor receptor Kit (Homo sapiens), P10721 [D816V]", "test": "Inhibition of partial length human KIT D816V mutant expressed in bacterial system at 1 uM", "how_it_was_run": "as §1"}, "[25]": {"target": "SRSF protein kinase 3 (Homo sapiens) (UniProt Q9UPE1)", "test": "Inhibition of partial length human SRPK3 expressed in bacterial system at 1 uM", "how_it_was_run": "as §2"}, "MRC5 [26]": {"system": "MRC5", "test": "Cytotoxicity against human MRC5 cells assessed as change in phenotypic response up to 50 uM", "type": "cell-based"}, "[27]": {"test": "Fraction unbound in human plasma", "type": "ADME, cell-free"}, "[28]": {"target": "RAF proto-oncogene serine/threonine-protein kinase (Homo sapiens) (UniProt P04049)", "test": "Inhibition of partial length human RAF1 expressed in bacterial system at 1 uM", "how_it_was_run": "as §2"}, "[29]": {"target": "Rho-associated protein kinase 2 (Homo sapiens) (UniProt O75116)", "test": "Inhibition of partial length human ROCK2 expressed in mammalian system at 1 uM", "how_it_was_run": "as §2"}, "[30]": {"target": "Phosphatidylinositol 4,5-bisphosphate 3-kinase catalytic subunit gamma isoform (Homo sapiens) (UniProt P48736)", "sequence (P48736 whole entry, looked up, canonical isoform)": "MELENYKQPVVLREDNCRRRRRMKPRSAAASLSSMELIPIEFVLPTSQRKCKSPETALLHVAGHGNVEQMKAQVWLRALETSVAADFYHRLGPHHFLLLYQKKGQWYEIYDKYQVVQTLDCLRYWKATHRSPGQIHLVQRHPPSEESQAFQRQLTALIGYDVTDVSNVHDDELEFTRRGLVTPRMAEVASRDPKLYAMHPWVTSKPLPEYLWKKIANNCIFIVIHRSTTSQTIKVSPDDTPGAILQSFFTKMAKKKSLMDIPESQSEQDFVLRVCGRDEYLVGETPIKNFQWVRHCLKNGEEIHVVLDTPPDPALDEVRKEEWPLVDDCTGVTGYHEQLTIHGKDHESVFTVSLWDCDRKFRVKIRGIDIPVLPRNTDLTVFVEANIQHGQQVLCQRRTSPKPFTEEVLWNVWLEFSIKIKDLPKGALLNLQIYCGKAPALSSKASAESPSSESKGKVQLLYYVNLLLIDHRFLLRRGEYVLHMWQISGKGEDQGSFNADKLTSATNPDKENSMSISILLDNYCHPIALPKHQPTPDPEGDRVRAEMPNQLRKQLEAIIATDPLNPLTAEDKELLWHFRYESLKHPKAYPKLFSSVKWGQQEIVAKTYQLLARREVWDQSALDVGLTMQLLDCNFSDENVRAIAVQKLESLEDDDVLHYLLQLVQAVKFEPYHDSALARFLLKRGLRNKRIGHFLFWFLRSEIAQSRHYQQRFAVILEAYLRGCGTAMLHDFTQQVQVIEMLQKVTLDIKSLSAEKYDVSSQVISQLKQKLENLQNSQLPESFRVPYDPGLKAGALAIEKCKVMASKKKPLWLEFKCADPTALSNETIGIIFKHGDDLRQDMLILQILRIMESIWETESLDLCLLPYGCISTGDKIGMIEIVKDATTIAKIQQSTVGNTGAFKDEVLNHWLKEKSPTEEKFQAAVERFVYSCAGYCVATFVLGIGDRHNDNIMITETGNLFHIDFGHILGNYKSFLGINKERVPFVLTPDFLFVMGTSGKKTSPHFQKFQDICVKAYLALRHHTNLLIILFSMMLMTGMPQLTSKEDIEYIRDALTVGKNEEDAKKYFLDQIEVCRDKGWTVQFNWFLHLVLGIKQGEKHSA", "test": "Inhibition of partial length human PIK3Cgamma expressed in mammalian system at 1 uM", "how_it_was_run": "as §2"}, "[31]": {"target": "Tyrosine-protein kinase ABL1 (Homo sapiens) (UniProt P00519)", "test": "Inhibition of partial length human ABL1 expressed in mammalian system at 1 uM", "how_it_was_run": "as §3"}, "[32]": {"test": "Half life in mouse liver microsomes", "type": "ADME", "how_it_was_run": "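Incubated with human or mouse liver microsomes; the read-out was intrinsic clearance alongside half-life, given in hours.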"}, "[33]": {"system": "Tyrosine-protein kinase ABL1 (Homo sapiens), P00519 [T315I]", "test": "Inhibition of partial length human ABL1 T315I mutant phosphorylation expressed in mammalian system at 1 uM", "how_it_was_run": "as §3"}, "MRC5 [34]": {"system": "MRC5", "test": "Cytotoxicity against human MRC5 cells assessed as change in phenotypic response measured after prolonged treatment", "type": "cell-based"}, "NCI-H460": {"system": "NCI-H460", "test": "Antiproliferative activity against human NCI-H460 cells assessed as change in phenotypic response up to 50 uM", "type": "functional, cell-based"}, "[35]": {"target": "MAP/microtubule affinity-regulating kinase 3 (Homo sapiens) (UniProt P27448)", "sequence (P27448 whole entry, looked up)": "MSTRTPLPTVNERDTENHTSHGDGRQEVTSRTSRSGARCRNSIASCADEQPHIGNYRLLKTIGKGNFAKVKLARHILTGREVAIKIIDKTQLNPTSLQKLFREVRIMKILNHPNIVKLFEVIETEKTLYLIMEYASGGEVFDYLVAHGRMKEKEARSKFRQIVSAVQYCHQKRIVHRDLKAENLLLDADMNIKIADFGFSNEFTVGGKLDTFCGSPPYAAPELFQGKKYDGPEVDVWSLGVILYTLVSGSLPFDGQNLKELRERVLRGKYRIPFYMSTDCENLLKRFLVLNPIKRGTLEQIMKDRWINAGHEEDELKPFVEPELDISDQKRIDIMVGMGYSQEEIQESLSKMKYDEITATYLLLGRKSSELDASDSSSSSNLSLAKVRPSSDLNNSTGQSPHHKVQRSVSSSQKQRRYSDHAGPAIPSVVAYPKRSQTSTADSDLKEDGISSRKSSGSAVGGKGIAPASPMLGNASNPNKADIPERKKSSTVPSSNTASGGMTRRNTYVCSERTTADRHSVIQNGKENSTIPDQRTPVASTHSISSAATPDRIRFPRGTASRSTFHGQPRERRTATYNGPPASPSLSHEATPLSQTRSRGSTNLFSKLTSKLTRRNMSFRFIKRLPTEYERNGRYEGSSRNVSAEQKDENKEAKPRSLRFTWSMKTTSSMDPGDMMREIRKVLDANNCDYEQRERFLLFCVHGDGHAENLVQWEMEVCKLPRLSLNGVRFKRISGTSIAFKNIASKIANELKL", "test": "Inhibition of partial length human MARK3 expressed in bacterial system at 1 uM", "how_it_was_run": "as §3"}, "A549": {"system": "A549", "test": "Antiproliferative activity against human A549 cells assessed as change in phenotypic response up to 50 uM", "type": "functional, cell-based"}, "[36]": {"target": "Mitogen-activated protein kinase kinase kinase 9 (Homo sapiens) (UniProt P80192)", "test": "Inhibition of partial length human MLK1 expressed in bacterial system at 1 uM", "how_it_was_run": "as §2"}},
  "note": "Active and inactive are the calls of the source. The calls are words filed in the database; no cut-off is given here.",
  "data": [
    {"smiles": "Cc1cnc(N)nc1OCC(C)(C)CO", "values": [
      {"measurement": "inhibition", "setting": "[1]", "result": "inactive"},
      {"measurement": "inhibition", "setting": "[2]", "result": "inactive"},
      {"measurement": "Activity", "setting": "MDA-MB-231", "result": "inactive"},
      {"measurement": "inhibition", "setting": "[3]", "result": "inactive"},
      {"measurement": "Activity", "setting": "[4]", "result": "Non-toxic"},
      {"measurement": "inhibition", "setting": "[5]", "result": "inactive"},
      {"measurement": "inhibition", "setting": "[6]", "result": "inactive"},
      {"measurement": "inhibition", "setting": "[7]", "result": "inactive"},
      {"measurement": "inhibition", "setting": "[8]", "result": "inactive"},
      {"measurement": "inhibition", "setting": "[9]", "result": "inactive"},
      {"measurement": "Papp", "setting": "[10]", "result": 32, "unit": "×10⁻⁶ cm/s"},
      {"measurement": "inhibition", "setting": "[11]", "result": "inactive"},
      {"measurement": "Activity", "setting": "SW480", "result": "inactive"},
      {"measurement": "inhibition", "setting": "[12]", "result": "inactive"},
      {"measurement": "inhibition", "setting": "[13]", "result": "inactive"},
      {"measurement": "inhibition", "setting": "[14]", "result": "inactive"},
      {"measurement": "inhibition", "setting": "[15]", "result": "inactive"},
      {"measurement": "inhibition", "setting": "[16]", "result": "inactive"},
      {"measurement": "inhibition", "setting": "[17]", "result": "inactive"},
      {"measurement": "inhibition", "setting": "[18]", "result": "inactive"},
      {"measurement": "Activity", "setting": "BJ", "result": "Non-toxic"},
      {"measurement": "inhibition", "setting": "[19]", "result": "inactive"},
      {"measurement": "fraction unbound", "setting": "[20]", "result": 0.46},
      {"measurement": "inhibition", "setting": "[21]", "result": "inactive"},
      {"measurement": "inhibition", "setting": "[22]", "result": "inactive"},
      {"measurement": "inhibition", "setting": "[23]", "result": "inactive"},
      {"measurement": "inhibition", "setting": "[24]", "result": "inactive"},
      {"measurement": "inhibition", "setting": "[25]", "result": "inactive"},
      {"measurement": "Activity", "setting": "MRC5 [26]", "result": "Non-toxic"},
      {"measurement": "fraction unbound", "setting": "[27]", "result": 0.46},
      {"measurement": "inhibition", "setting": "[28]", "result": "inactive"},
      {"measurement": "inhibition", "setting": "[29]", "result": "inactive"},
      {"measurement": "inhibition", "setting": "[30]", "result": "inactive"},
      {"measurement": "inhibition", "setting": "[31]", "result": "inactive"},
      {"measurement": "half-life", "setting": "[32]", "result": 1.5, "unit": "h"},
      {"measurement": "inhibition", "setting": "[33]", "result": "inactive"},
      {"measurement": "Activity", "setting": "MRC5 [34]", "result": "Non-toxic"},
      {"measurement": "Activity", "setting": "NCI-H460", "result": "inactive"},
      {"measurement": "inhibition", "setting": "[35]", "result": "inactive"},
      {"measurement": "Activity", "setting": "A549", "result": "inactive"},
      {"measurement": "inhibition", "setting": "[36]", "result": "inactive"}
    ]}
  ]
}
